Screening results: PubChem BioAssay, The Scripps Research Institute Molecular Screening Center
An excerpt weighted towards active compounds, which were near 2.9% of everything screened.
OX1R antag-1: antagonists of human orexin 1 receptor (OX1R) | inhibition, % at 6.6 µM | AID 485270, 2010 | OX1R-expressing cells, FRET antagonist read-out | actives 1.8% (n = 330,000); in the data active = inhibition mostly above about 38%, no sharp cut-off; inactive = mostly below about 40%;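 note: 0% = agonist challenge alone and 100% = reference antagonist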
Target sequence (O43613 whole entry, looked up): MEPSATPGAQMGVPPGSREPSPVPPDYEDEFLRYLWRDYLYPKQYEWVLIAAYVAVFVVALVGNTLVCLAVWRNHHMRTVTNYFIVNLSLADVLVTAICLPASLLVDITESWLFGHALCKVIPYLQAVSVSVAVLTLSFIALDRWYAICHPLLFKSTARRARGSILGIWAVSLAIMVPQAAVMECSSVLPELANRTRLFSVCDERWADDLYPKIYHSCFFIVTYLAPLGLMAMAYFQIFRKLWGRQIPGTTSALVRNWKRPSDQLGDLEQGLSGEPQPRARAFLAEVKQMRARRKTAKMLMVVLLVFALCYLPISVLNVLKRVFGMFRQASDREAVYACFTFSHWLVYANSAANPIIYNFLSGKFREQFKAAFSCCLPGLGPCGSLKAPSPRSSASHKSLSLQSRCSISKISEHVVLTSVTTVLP
CHO-K1 Ca PAM: nonselective calcium activators in parental CHO-K1 cells, primary screen, counter-screen for M1 PAM project, cell-based, Fluo-8 calcium fluorescence, full deck, 1536-well; ATP EC20; 0% at ATP EC20, 100% at ATP max; activation, % at 3 µM; actives 0.02% (n = 360,000); AID 602247, 2012;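 active = activation above the run cutoff, the mean activation of all test compounds plus 3 SD, cut at about 40% in these data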;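 note: peak over basal fluorescence ratio in a 140 s read after ATP addition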
OX1R antag-2: OX1R (HCRTR1) antagonists, primary screen, fluorescence, CHO/OX1R cells, Fluo-8 calcium, orexin A. Orexin/Hypocretin receptor type 1 (Homo sapiens), O43613. Fluo-8 calcium fluorescence. actives 0.43% (n = 330,000). inhibition, % at 5 µM. AID 434989, 2010;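 active = inhibition above its plate's threshold, mean inhibition of all tested compounds on the plate plus 3 SD, cut at about 37% in these data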;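 note: 0% = orexin A challenge wells and 100% = SB-334867-A antagonist wells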
CHO-K1 Ca antag: counter-screen for M1 antagonists: effect in parental CHO-K1 cells; ATP-induced calcium, Fluo-8 fluorescence; inhibition, % at 3 µM; actives 0.6% (n = 360,000); AID 602250;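 active = inhibition above a per-plate cutoff, the plate's mean sample inhibition plus 3 SD, cut at about 24% in these data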;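 note: 0% = DMSO plus EC80 ATP and 100% = DMSO alone without ATP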
CHO parental Ca: ATP-evoked calcium signal inhibitors, parental CHO, primary screen, counter-screen for OX1R antagonist project, cell-based, fluorescence, Fluo-8 calcium dye | parental CHO-K1, ATP-induced calcium, Fluo-8 fluorescence | inhibition, % at 5.6 µM | actives 0.63% (n = 330,000) | AID 463079, 2010;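 active = inhibition above that plate's mean sample inhibition plus 3 SD, cut at about 26% in these data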;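 note: 0% = ATP-challenged DMSO wells and 100% = DMSO wells without ATP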
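Test system: untransfected parental CHO cell line; also added: ATP stimulus; dosing: 5.6 µM, single dose; signal: calcium-sensitive Fluo-8 fluorescence; measure: percent inhibition of ATP-evoked calcium rise, normalized to controls; benchmarks: low control ATP plus DMSO, high control DMSO only; replication: one well per compound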
M1 ag parental: counter-screen for M1 agonists: effect in parental CHO-K1 cells; Fluo-8 calcium fluorescence; scaled to maximal ATP response, vehicle zero; activation, % at 3 µM; actives 0.48% (n = 360,000); AID 602248, 2012; in the data active = activation above about 15%;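 note: untransfected CHO-K1 host cells lacking M1 receptor as counterscreen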
* = called active by the depositor; x = no result shown; ! = not confirmed by another sample.

SMILES	OX1R antag-1	CHO-K1 Ca PAM	OX1R antag-2	CHO-K1 Ca antag	CHO parental Ca	M1 ag parental
CC(C)CN(C(=O)c1ccc(=O)n(C)n1)c1nc2ccccc2s1	13	-7	-25	24*	-14	0
NS(=O)(=O)c1ccc(NC2=CC(=O)C(=O)c3ccccc32)cc1	60*	19	8	-11	4	1
CNC(=O)c1nc(C)n(-c2ccc([N+](=O)[O-])cc2)n1	46	17	1	-3	-8	-1
CCOC(=O)C1(CCc2ccccc2)CCN(C(=O)C2CCOCC2)CC1	14	-17	-16	25*	-13	0
COC1C(CO)OC(n2c3c(Cl)cccc3c3c4c(c5c6cccc(Cl)c6[nH]c5c32)C(=O)NC4=O)C(O)C1O (centres undefined)	x	5	x	-8	x	0
CC(NC(=O)c1ccco1)C(=O)N1CCN(c2cccc(Cl)c2)CC1 (centres undefined)	3	-17	-14	2	-7	1
O=C(O)c1ccc2c3c(cccc13)C(=O)N(c1ccccc1)C2=O	58*	22	-11	-2	-4	1
Cc1nonc1C1CCCN1Cc1cn[nH]c1-c1ccc(-c2ccccc2)cc1 (centres undefined)	14	18	-23	-1	-18	14
O=C(Nc1ccccc1F)c1ccc2snnc2c1	71*	7	-18	-6	-9	0
COc1ccc(NC(=O)/C(C#N)=C\c2ccc(N3CCOCC3)o2)cc1	59*	-20	54*	35*	47*	54*
O=C1NC[C@H](CCCCN2C[C@H](Cc3ccc(O)cc3)N(CC3CCCCC3)C(=O)C2=O)N(Cc2ccccc2)C1=O	x	1	x	-6	x	0
O=C(NCCCO)/C(=C/c1ccc(-c2cccc([N+](=O)[O-])c2)o1)NC(=O)c1ccccc1	51*	3	-14	-3	-7	1
C=CCc1ccc(O)c(-c2cc(CC=C)ccc2O)c1	3	-10	47*	7	40*	0
COc1ccccc1N(CC(O)Cn1nc(C)cc1C)S(=O)(=O)c1ccccc1 (centres undefined)	47*	1	11	-6	-12	0
O=C(O)CCCNc1cc(N2CCC3(CC2)OCCO3)c2noc3c2c1C(=O)c1ccccc1-3	65*	x	0	x	-11	x
CC(C(=O)NCc1cccs1)N1CCN(S(=O)(=O)c2ccc3c(c2)OCCCO3)CC1 (centres undefined)	x	-13	x	2	x	1
CCCCn1c(N)c(N(Cc2ccccc2OC)C(=O)c2ccc([N+](=O)[O-])s2)c(=O)[nH]c1=O	50*	0	-23	-4	-17	0
CCn1cc(C(=O)N2CCN(c3cccc(C)c3C)CC2)c(=O)c2ccc(C)nc21	8	-16	-31	0	-23	-1
O=C(CSc1nnc(-c2ccccc2Cl)n1Cc1ccco1)Nc1ccc2c(c1)OCCO2	71*	10	-21	-6	-19	2
C/C(CCC(=O)O)=N/Nc1ccc([N+](=O)[O-])cc1[N+](=O)[O-]	63*	10	-2	-4	-4	7
COC(=O)c1c(C)[nH]c(C(=O)C(C)OC(=O)c2cnc(C)cn2)c1C (centres undefined)	2	6	-24	-18	-14	2
O=C1C2C3C=CC(CO)(O3)C2C(=O)N1c1ccc(-c2ccccc2)cc1 (centres undefined)	16	x	30	x	61*	x
CCc1n[nH]c(=S)n1/N=C/c1c(O)ccc2ccccc12	14	7	0	-1	-8	0
CC(=O)c1c(-c2ccccc2)c2cc(Cl)ccc2[nH]c1=O	67*	5	2	-1	-19	0
CC1CCN(C(=O)C(C)Sc2nc(-c3ccccc3)cc(C(F)(F)F)n2)CC1 (centres undefined)	11	15	-30	-13	30*	1
N#Cc1cccc(NC(=O)COC(=O)c2cc(S(=O)(=O)Nc3ccccc3Cl)ccc2O)c1	38*	0	15	-13	4	15
Cc1ccc(-c2cc(C(=O)N3N=C(C(F)F)CC3(O)C(F)F)c3ccccc3n2)cc1C (centres undefined)	26	6	10	-30	45*	0
